Legend:
[1] = Volume of steady state distribution in cynomolgus monkey at 1 mg/kg, iv measured up to 24 hrs by LC-MS/MS analysis; format: ADME, organism-based, Macaca fascicularis; conditions: in vivo
Summary of the method: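 Male Beagle dog or male cynomolgus monkey; 1 mg/kg as 5 min iv infusion in 9:1 PEG:EtOH; n = 3; volume of distribution at steady state.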

[2] = Cardiotoxicity in unconscious telemeterized rabbit assessed as increase in QTcf time at 10 mg/kg; format: toxicity, organism-based, Oryctolagus cuniculus; conditions: in vivo

Compound: CNc1nc(Nc2ccc(-n3cnc(C)n3)c(OC)c2)nc2c1CC[C@H]2c1ccc(F)cc1
- Vdss [1]: 5.4 L/kg
- Time [2]: 3 ms

Reference: ChEMBL document CHEMBL4699441, “Identification and Preclinical Evaluation of the Bicyclic Pyrimidine γ-Secretase Modulator BMS-932481” (ACS Med Chem Lett, 2019)
